High-throughput results from PubChem BioAssay.
Sampled rows, rich in hits. Any-hit rate of the full collection: about 3.5%.
MrgX1 ag – agonists of human MrgX1 receptor, primary screen, HEK293 cells, Fluo-4 calcium flux; 310,000 compounds, 0.44% hits; B-score at 10 µM; Mas-related G-protein coupled receptor member X1 (Homo sapiens), Q96LB2; AID 588627, 2011; Fluo-4 calcium fluorescence, agonist mode; hits give high values;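 active = calcium response B-score plate-corrected fluorescence ratio at least 3 library SD, with starting fluorescence B-score inside 5 SD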
Target sequence (Q96LB2 whole entry, looked up): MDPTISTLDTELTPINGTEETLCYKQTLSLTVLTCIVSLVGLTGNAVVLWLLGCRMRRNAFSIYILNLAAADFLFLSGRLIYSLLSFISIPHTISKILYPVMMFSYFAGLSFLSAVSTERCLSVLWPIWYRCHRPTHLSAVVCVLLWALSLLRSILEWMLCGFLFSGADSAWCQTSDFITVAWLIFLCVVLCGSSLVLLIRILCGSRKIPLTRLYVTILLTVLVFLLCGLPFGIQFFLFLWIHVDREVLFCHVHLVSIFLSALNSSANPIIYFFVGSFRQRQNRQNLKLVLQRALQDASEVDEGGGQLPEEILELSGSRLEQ
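Test system: HEK293 cells stably expressing human MrgX1 receptor; amount: 15,000 cells per well; doses: compound delivered in addition one of three; times: overnight plating before 1 h dye loading; detection: Fluo-4 NW calcium-flux fluorescence, kinetic read; read-out basis: B-scored fluorescence response ratio; controls: positive and negative controls per plate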
RGS4 inh – RGS4 inhibitors, primary screen, cell-based, HEK293 M3R inducible RGS4, calcium flux; Regulator of G-protein signaling 4 (Homo sapiens), P49798; Fluo-4 calcium flux; hits give high values; triggered by carbachol at its EC20; B-score at 10 µM; 310,000 compounds, 0.45% hits;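 active = B-score, a plate-corrected calcium signal, over three deviations above library mean, with baseline fluorescence within five deviations of library mean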;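 also: RGS4 expression induced by doxycycline in cells with stable M3 receptor; B-score is computed from the integrated fluorescence ratio over baseline after carbachol; higher B-score means a larger calcium signal and so more RGS4 inhibition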
Target sequence (P49798 whole entry, looked up): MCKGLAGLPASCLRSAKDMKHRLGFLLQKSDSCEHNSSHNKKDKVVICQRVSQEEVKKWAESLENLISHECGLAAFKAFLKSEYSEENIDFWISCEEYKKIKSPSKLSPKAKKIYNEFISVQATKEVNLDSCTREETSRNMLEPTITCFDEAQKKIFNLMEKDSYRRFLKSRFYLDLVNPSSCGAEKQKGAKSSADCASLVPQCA
MrgX1 PAM – positive allosteric modulators of MrgX1, primary screen, HEK293 cells, Fluo-4 calcium flux; 310,000 compounds, 0.63% hits; AID 588675, 2011; FDSS; hits give high values; Mas-related G-protein coupled receptor member X1 (Homo sapiens), Q96LB2; B-score at 10 µM;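 active = plate-corrected calcium response at least 3 library SD above typical, normal starting fluorescence, not activating the receptor alone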;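 also: compound read alongside a low EC10 to EC30 dose of BAM8-22 agonist; peak minus trough fluorescence over baseline measured at the second addition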
MrgX1 antag – antagonists of human MrgX1 receptor, primary screen, HEK293 cells, Fluo-4 calcium flux. B-score at 10 µM. BAM8-22 antagonism; hits give low values. 310,000 compounds, 1.3% hits. AID 588676, 2011. Mas-related G-protein coupled receptor member X1 (Homo sapiens), Q96LB2;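 active = calcium-response B-score plate-corrected more than 3 library SD below zero, starting fluorescence within 5 deviations, no agonist response on first addition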;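 also: peak minus trough fluorescence over baseline after final BAM8-22 challenge near maximal dose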
RGS4 pot – RGS4 potentiators or activators, primary screen, cell-based, HEK293 M3R inducible RGS4, calcium flux; carbachol calcium flux Fluo4; hits give low values; B-score at 10 µM; 310,000 compounds, 0.92% hits;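 active = B-score of the integrated calcium signal more than 4 SD below the library mean, with starting fluorescence not abnormally high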;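 also: negative B-score means reduced calcium response which marks RGS4 activation or potentiation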
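Detection: kinetic calcium fluorescence imaging with Fluo4-AM dye, 2 µM / Material: HEK293 cells with stable M3R and inducible RGS4 / Schedule: recording 10 s baseline at 1 Hz, 100 s post-agonist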
RGS4 inh valid – enhanced carbachol calcium response, M3R/RGS4 cells, RGS4 inhibitor project, cell-based, validation screen, HEK293 M3R/RGS4, calcium flux; shares compounds with RGS4 inh; carbachol calcium Fluo-4 fluorescence; carbachol added at its EC20; 0 = buffer wells, 100 = carbachol control; calcium response, % at 10 µM; 1,700 compounds, 65% hits; AID 492999, 2010;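 active = duplicate-averaged calcium response above the buffer-only control mean plus 5 SD of those controls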;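 also: integrated fluorescence ratio F max minus min over baseline F0; higher response in RGS4-induced cells means RGS4 inhibition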
RGS4 uninduced – carbachol calcium response in non-induced M3R cells, confirmation, counter-screen for RGS4 inhibitor project, cell-based, HEK293 M3R; 1,900 compounds, 20% hits; activity (percent), % at 10 µM; AID 493000, 2010; carbachol calcium Fluo-4; submaximal (EC20) carbachol stimulus; buffer wells 0%, carbachol control wells 100%; shares compounds with RGS4 inh; call rule not given here;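 also: RGS4 induction absent so cells express M3R without RGS4; higher means more calcium signal and flags a non-specific hit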
M3R basal Ca ctr – second RGS4 inhibitor counter-screen in uninduced cells lacking carbachol. shares compounds with RGS4 inh. 1,900 compounds, 22% hits. calcium response (agonist-mode artifact), % at 10 µM. HEK293 M3R/RGS4 non-induced, Fluo-4 calcium, no carbachol; normalised: buffer wells 0%, carbachol wells 100%;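 active = duplicate-averaged calcium rise in uninduced cells above buffer wells' mean plus 5 SD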
An asterisk follows results filed as active; i = inactive; · = not tested or not shown.

SMILES | MrgX1 ag | RGS4 inh | MrgX1 PAM | MrgX1 antag | RGS4 pot | RGS4 inh valid | RGS4 uninduced | M3R basal Ca ctr
CN=c1sc(C(=O)Nc2cccc(Cl)c2)cc(=O)n1C | i | 28* | i | i | i | 14%* | i | 23%*
CCOC(=O)c1c(S(=O)(=O)NC2CCN(C(=O)OCC)CC2)c(C)n(C)c1C | i | i | i | i | i | · | · | ·
CCC(=O)OCCNc1cc(Sc2nccn2C)c2nonc2c1[N+](=O)[O-] | i | i | i | i | i | · | i | i
FC(F)(F)c1cc(CCN2CCNC[C@H]2Cc2cccc3ccccc23)cc(C(F)(F)F)c1 | i | 5.1* | i | i | i | 7.0%* | i | i
COc1cccc(/C=C2\C(=O)C(=O)c3ccccc32)c1 | 30* | 11* | i | i | i | 14%* | i | 10%*
COc1cc2c(cc1OC)-c1cc(Nc3ccc(C)cc3)nc(=O)n1CC2 | i | i | i | i | i | · | i | i
CC(=O)Nc1ccc(NCN2C(=O)C3C4CCC(C4)C3C2=O)cc1 (stereo not given) | i | i | i | i | i | · | · | ·
O=Cc1c(Cl)nc2ccccn2c1=O | i | 4.8* | i | i | i | 22%* | i | i
CCOC(=O)c1cnc(-c2ccccc2)nc1N(C)C | i | i | i | i | i | · | · | ·
COc1ccc(-c2csc(Nc3cc(C)ccn3)n2)cc1OC | i | i | i | i | i | i | i | i
Cc1ccc(C(=O)N/C(=C\c2ccccc2)C(=O)NCc2cccnc2)cc1 | i | i | i | i | i | i | i | i
CC(=O)NCCn1c(SCC(=O)NCCC2=CCCCC2)nc2ccccc2c1=O | i | i | i | i | i | · | · | ·
COC(=O)c1ccc(COc2ccccc2/C=C(\C#N)C(=O)Nc2ccccc2C)cc1 | i | i | i | i | i | i | i | i
COc1ccccc1CN(C)C(=O)c1ccccc1Sc1ccccc1C#N | i | i | i | i | i | · | · | ·
Cc1nc(NC(=O)CSc2nc3cccnc3n2C2CCCCC2)sc1C | i | i | i | i | i | · | i | i
COCCCNC(=O)CN1C(=O)COc2ccc(S(=O)(=O)N3CCOCC3)cc21 | i | i | i | i | i | i | i | i
CCOc1ccc(CCNC(=O)CN(C)S(=O)(=O)c2cccs2)cc1OCC | i | i | i | i | i | · | · | ·
CCc1ccc(CNC(=O)C2CC(=O)N(C3CCCC3)C2)cc1 (stereo not given) | i | i | i | i | i | · | · | ·
CCOC(=O)[C@@H]1[C@H]2COc3cc(OC)ccc3[C@H]2N2C(=O)N(c3cccc(Cl)c3)C(=O)[C@@]12C | i | i | i | i | i | i | i | i
Cc1nn2c(-c3ccncc3)ccnc2c1Br | i | i | i | i | i | i | i | i
S=c1[nH]nc(COc2ccccc2)n1Cc1ccccc1 | i | i | i | i | i | · | · | ·
CC(=O)N1N=C(c2c(-c3ccccc3)c3cc(C)ccc3[nH]c2=O)CC1c1ccco1 (stereo not given) | i | i | i | i | i | · | i | i
CC1=NOC(=O)/C1=C/c1ccc(O)c(Br)c1 | 38* | 9.1* | i | i | i | 30%* | i | 68%*
O=c1oc2ccccc2c(O)c1/C=C1\C=Nc2ccccc21 | i | 22* | i | i | i | 66%* | i | 48%*
CC(=O)N1N=C(c2c(-c3ccccc3)c3cc(Br)ccc3[nH]c2=O)CC1c1ccco1 (stereo not given) | i | 7.5* | i | i | i | 20%* | i | i
SMILES | MrgX1 ag | RGS4 inh | MrgX1 PAM | MrgX1 antag | RGS4 pot | RGS4 inh valid | RGS4 uninduced | M3R basal Ca ctr
COc1cc([N+](=O)[O-])cc(/C=N/NC(=O)C(O)(c2ccccc2)c2ccccc2)c1O | i | i | i | i | i | · | · | ·
COc1ccc(-n2c(C)nnc2SCC(=O)N2CCOCC2)cc1 | i | i | i | i | i | · | · | ·
Cc1cccc(CNC(=O)c2ccc(NC(=O)C3=CSCCO3)cc2)c1 | i | i | i | i | i | · | · | ·
CC(C)N(CCCNC(=O)Cn1c(=O)c2cccn2c2ccccc21)Cc1ccccc1 | i | i | i | i | i | i | i | i
Cc1nc(C)c(-c2ccc(SCC(=O)Nc3cccc(Cl)c3C)nn2)s1 | i | i | i | i | i | · | · | ·
COc1cccc(NC(=O)C(C)N2C(=O)c3ccccc3C2=O)c1 (stereo not given) | i | i | i | i | i | · | · | ·
Cc1ccc(Nc2nc(N)nc(CCl)n2)cc1 | i | 4.7* | i | i | i | 7.0%* | i | i
O=C(NC1=C(Nc2ccc(Cl)cc2)C(=O)c2ccccc2C1=O)c1ccccc1 | i | i | i | i | i | · | · | ·
Cc1ccc2nc(Br)c3c(c2c1)OC(CBr)C3 (stereo not given) | i | i | i | i | i | · | · | ·
O=C(C1=C(O)C(=O)N(CCN2CCOCC2)C1c1ccc([N+](=O)[O-])cc1)c1cccs1 (stereo not given) | i | i | i | i | i | · | · | ·
Cc1ccc2c(c1)c1c(n2C)-c2[nH]ncc2CC1 | i | 5.5* | i | i | i | 18%* | i | i
CCC(C)N1CC(=O)N2C(c3ccc(OC)cc3OC)c3[nH]c4ccccc4c3C[C@H]2C1=O (stereo not given in full) | i | i | i | i | i | · | · | ·
